Here are results for one compound from ChEMBL document CHEMBL4311977, “Design and synthesis of parthenolide and 5-fluorouracil conjugates as potential anticancer agents against drug resistant hepatocellular carcinoma” (Eur J Med Chem, 2019).

In test [1] the test system is Bel7402/5-FU. Nature of the test: Induction of apoptosis in human Bel7402/5-FU assessed as late apoptotic cells at 2.5 uM incubated for 48 hrs by annexinV-FITC/propidium iodide staining based flow cytometry (reference value: 0.268 to 0.945 %). Background: Flow cytometry measures light scatter and fluorescence of single cells or particles in a stream.
The subject of test [2] is Bel7402/5-FU. Nature of the test: Potency index, ratio of parthenolide IC50 to compound IC50 for antiproliferative activity against human Bel7402/5-FU cells. The test is classed as functional.
Test [3] deals with Bel-7402. The test can be described thus: Antiproliferative activity against human Bel7402 incubated for 72 hrs by MTT assay. Type of test: functional, cell-based. The following applies: Bel-7402, 72 h. An outline of the steps:
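Bel-7402 and its 5-FU-resistant subline were kept in RPMI-1640 with 10% FBS and 1% penicillin/streptomycin at 37 °C under 5% CO2. Cells were seeded at 5000 per well and left for 12 h, then exposed to a concentration series for 72 h. MTT stock (5 mg/mL) was added for 4 h and the product dissolved in DMSO. OD was read at 570 nm and IC50 obtained by curve fitting.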

Test [4] concerns Bel7402/5-FU. Nature of the test: Down regulation of ABCC1 expression in human Bel7402/5-FU cells incubated for 24 hrs by western blot analysis. The test is classed as functional, cell-based. An outline of the steps:
(§1)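 Bel-7402/5-FU cells were seeded at 5 × 10⁵ per well and left 12 h, then treated with four concentrations (0.5, 1, 2, 5) for 24 h. Cells were PBS-washed and lysed in RIPA on ice for 30 min, then denatured at 100 °C for 5 min. Lysates went through SDS-PAGE and PVDF transfer, 5% milk blocking for 1 h at room temperature, primary antibodies, and HRP secondary for 2 h at room temperature.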
On the technique in general: In western blotting, separated proteins are transferred to a membrane and probed.

Test [5] relates to Bel7402/5-FU. The test can be described thus: Down regulation of MDR1 expression in human Bel7402/5-FU cells incubated for 24 hrs by western blot analysis. The test is classed as functional, cell-based. Put shortly:
as §1

The test system of test [6] is Bel7402/5-FU. The test can be described thus: Induction of apoptosis in human Bel7402/5-FU cells assessed as upregulation of Bim expression at 0.5 to 5 uM incubated for 24 hrs by Western blot analysis. The test is classed as functional, cell-based. Put shortly: as §1
In test [7] the test system is NIH3T3. The test can be described thus: Cytotoxicity against mouse 3T3 cells. The test is classed as cell-based.
The subject of test [8] is Bel7402/5-FU. The test can be described thus: Induction of apoptosis in human Bel7402/5-FU cells assessed as upregulation of Bax expression at 0.5 to 5 uM incubated for 24 hrs by Western blot analysis. The test is classed as functional, cell-based. Put shortly:
as §1

Test [9] relates to Bel7402/5-FU. The test can be described thus: Induction of apoptosis in human Bel7402/5-FU assessed as early apoptotic cells at 1 uM incubated for 48 hrs by annexinV-FITC/propidium iodide staining based flow cytometry (reference value: 20.1 to 20.3 %).
The test system of test [10] is Bel7402/5-FU. The test can be described thus: Induction of apoptosis in human Bel7402/5-FU cells assessed as increase in apoptotic bodies incubated for 48 hrs by DAPI staining based fluorescence microscopic analysis. The test is classed as functional, cell-based. Put shortly: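 Bel-7402/5-FU cells were seeded at 5 × 10⁵ per well and left 12 h, then exposed at three concentrations (1, 2, 5) for 48 h. Cells were washed three times in PBS and stained with DAPI for 10 min at room temperature. Nuclear morphology was scored by fluorescence microscopy.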

Test [11] deals with Bel7402/5-FU. The test can be described thus: Induction of apoptosis in human Bel7402/5-FU assessed as late apoptotic cells at 5 uM incubated for 48 hrs by annexinV-FITC/propidium iodide staining based flow cytometry (reference value: 0.945 %).

Activity calls are given as the source filed them. The rule behind the calls is not given here.

Usually IC50 stands for the concentration that gives 50% inhibition. A higher IC50 goes with weaker potency in that assay.

Regarding `C=C1C(=O)O[C@H]2[C@H]1CC/C(COC(=O)Cn1cc(F)c(=O)n(Cc3ccc(C(F)(F)F)cc3)c1=O)=C\CC[C@@]1(C)O[C@@H]21`, the Activity in test [1] was 4.86%; in [4], “Dose-dependent effect”; in test [5] it was “Dose-dependent effect”; in test [9] it was 3.5%; in [10], “Dose-dependent effect”; in [11], 19.5 - 46.1%. Besides, the “Ratio IC50” value in test [2] turned out to be 5.8. The IC50 in test [3] stood at 2.25 µM; in test [7], 5.2 µM. Further, the result in [6] and in [8] was Active.
